Measured values taken from ChEMBL document CHEMBL3877245 (Eur J Med Chem, 2016).
The source made the active and inactive calls. The calls are words filed in the database; no cut-off is given here.

Columns and labels:
[1] = molecular target: alpha3beta4 nAChR (neuronal acetylcholine receptor alpha3/beta4) (Rattus norvegicus, UniProt P04757+P12392); test: Displacement of [3H]epibatidine from rat alpha3beta4 nAChR at 10 uM by liquid scintillation counting; conditions: probe [3H]epibatidine
[2] = molecular target: T1, Acetylcholine receptor; alpha1/beta1/delta/gamma (Homo sapiens, UniProt P02708+P07510+P11230+Q07001); test: Agonist activity at alpha1beta1gammadelta nAChR in human TE671/RD cells after 9.5 mins by 86Rb+ efflux assay; format: cell-based
Method in brief: (§1)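 86Rb+ efflux: cells loaded with ~350,000 cpm 86Rb+ at least 4 h (typically overnight), rinsed with efflux buffer pH 7.4 (130 mM NaCl, 5.4 mM KCl, 2 mM CaCl2, 50 mM HEPES, 5 mM glucose). Test drug alone applied 9.5 min. Efflux normalized, after nonspecific subtraction, to specific efflux of fully efficacious carbamylcholine control; nonspecific defined with carbamylcholine plus mecamylamine; EC50 derived.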

[3] = molecular target: Neuronal acetylcholine receptor; alpha2/beta4 (Rattus norvegicus, UniProt P12389+P12392); test: Displacement of [3H]epibatidine from rat alpha2beta4 nAChR by liquid scintillation counting; format: protein-complex assay
[4] = Antagonist activity at alpha3beta4* in human SH-SY5Y cells assessed as reduction in carbamylcholine induced 86Rb+ efflux preincubated for 10 mins followed by carbamylcholine addition measured after 5 mins by Cherenkov counting; format: cell-based
Method in brief: (§2)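 Same 86Rb+-loaded cells and pH 7.4 efflux buffer. Cells lysed in 0.1 M NaOH/0.1% SDS and Cerenkov counted. Specific efflux = total minus nonspecific (mecamylamine-blocked); inactivation IC50 derived from inhibition of carbamylcholine response.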

[5] = molecular target: Neuronal acetylcholine receptor; alpha3/beta2 (Rattus norvegicus, UniProt P04757+P12390); test: Displacement of [3H]epibatidine from rat alpha3beta2 nAChR by liquid scintillation counting; format: protein-complex assay
Chain of Neuronal acetylcholine receptor; alpha3/beta2 (P04757 whole entry): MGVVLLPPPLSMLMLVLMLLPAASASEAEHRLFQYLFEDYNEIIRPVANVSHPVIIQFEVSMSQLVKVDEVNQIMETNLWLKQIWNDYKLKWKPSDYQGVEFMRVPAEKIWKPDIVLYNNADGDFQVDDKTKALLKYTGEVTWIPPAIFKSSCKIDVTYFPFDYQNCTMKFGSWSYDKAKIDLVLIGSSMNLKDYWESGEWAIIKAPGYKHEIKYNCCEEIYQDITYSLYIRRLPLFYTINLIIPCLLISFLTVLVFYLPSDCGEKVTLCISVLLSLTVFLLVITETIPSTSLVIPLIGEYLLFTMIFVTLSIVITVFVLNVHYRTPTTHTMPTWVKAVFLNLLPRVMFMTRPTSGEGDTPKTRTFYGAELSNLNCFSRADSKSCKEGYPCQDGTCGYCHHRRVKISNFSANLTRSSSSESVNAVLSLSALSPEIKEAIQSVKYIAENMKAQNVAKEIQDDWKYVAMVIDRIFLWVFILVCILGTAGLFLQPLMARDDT
Chain of Neuronal acetylcholine receptor; alpha3/beta2 (P12390 whole entry): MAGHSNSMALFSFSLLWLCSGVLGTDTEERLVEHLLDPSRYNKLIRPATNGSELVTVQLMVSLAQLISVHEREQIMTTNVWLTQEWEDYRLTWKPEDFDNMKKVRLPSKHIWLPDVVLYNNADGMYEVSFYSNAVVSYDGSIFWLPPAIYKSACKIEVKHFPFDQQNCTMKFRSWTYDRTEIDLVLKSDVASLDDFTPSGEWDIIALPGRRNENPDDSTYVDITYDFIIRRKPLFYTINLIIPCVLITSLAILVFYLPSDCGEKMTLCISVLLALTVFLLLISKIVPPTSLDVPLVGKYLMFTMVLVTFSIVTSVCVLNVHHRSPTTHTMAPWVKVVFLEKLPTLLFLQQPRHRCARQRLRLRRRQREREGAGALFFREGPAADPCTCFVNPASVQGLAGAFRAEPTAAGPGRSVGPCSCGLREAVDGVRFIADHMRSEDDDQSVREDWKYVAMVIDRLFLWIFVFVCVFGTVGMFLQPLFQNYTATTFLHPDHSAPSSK

[6] = molecular target: T1, Acetylcholine receptor; alpha1/beta1/delta/gamma; test: Antagonist activity at alpha1beta1gammadelta nAChR in human TE671/RD cells assessed as reduction in carbamylcholine induced 86Rb+ efflux preincubated for 10 mins followed by carbamylcholine addition measured after 5 mins by Cherenkov counting; format: cell-based; method in brief: as §2
[7] = molecular target: Neuronal acetylcholine receptor; alpha2/beta2 (Rattus norvegicus, UniProt P12389+P12390); test: Displacement of [3H]epibatidine from rat alpha2beta2 nAChR by liquid scintillation counting; format: protein-complex assay
[8] = molecular target: Neuronal acetylcholine receptor; alpha4/beta4 (Rattus norvegicus, UniProt P09483+P12392); test: Displacement of [3H]epibatidine from rat alpha4beta4 nAChR by liquid scintillation counting; format: protein-complex assay
Chain of Neuronal acetylcholine receptor; alpha4/beta4 (P09483 whole entry): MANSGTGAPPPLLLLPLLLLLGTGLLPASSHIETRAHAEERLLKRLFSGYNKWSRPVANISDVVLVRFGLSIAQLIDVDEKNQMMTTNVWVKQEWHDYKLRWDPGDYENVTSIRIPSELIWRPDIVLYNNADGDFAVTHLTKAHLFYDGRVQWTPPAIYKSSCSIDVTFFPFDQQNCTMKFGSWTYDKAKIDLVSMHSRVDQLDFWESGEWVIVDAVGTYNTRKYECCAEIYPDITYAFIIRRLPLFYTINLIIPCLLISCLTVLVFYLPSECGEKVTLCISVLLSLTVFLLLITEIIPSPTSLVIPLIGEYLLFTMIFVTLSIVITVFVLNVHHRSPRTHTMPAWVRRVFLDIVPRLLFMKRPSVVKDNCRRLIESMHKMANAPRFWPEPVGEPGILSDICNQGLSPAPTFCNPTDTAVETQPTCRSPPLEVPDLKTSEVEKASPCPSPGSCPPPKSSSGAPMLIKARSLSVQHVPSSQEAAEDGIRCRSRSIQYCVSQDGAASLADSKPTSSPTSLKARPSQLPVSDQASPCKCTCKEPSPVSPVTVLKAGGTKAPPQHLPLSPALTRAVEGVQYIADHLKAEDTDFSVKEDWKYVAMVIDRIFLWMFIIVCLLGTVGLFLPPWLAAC
Chain of Neuronal acetylcholine receptor; alpha4/beta4 (P12392 whole entry): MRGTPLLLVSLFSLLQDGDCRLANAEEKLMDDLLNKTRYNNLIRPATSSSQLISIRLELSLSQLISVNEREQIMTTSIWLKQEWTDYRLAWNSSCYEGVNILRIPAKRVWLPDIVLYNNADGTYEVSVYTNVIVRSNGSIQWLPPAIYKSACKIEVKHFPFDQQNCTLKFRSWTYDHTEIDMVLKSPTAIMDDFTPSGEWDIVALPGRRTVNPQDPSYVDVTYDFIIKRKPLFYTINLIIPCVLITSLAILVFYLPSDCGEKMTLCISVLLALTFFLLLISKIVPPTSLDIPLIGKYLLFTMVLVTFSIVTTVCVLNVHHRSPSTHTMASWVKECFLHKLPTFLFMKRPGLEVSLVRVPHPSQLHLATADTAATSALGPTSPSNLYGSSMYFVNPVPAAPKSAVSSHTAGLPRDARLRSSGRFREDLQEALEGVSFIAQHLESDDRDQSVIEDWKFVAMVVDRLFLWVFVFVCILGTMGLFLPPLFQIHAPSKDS

[9] = Agonist activity at alpha3beta4* nAChR in human SH-SY5Y cells after 9.5 mins by 86Rb+ efflux assay; format: cell-based; method in brief: as §1
[10] = molecular target: Neuronal acetylcholine receptor; alpha3/beta4 (Rattus norvegicus, UniProt P04757+P12392); test: Displacement of [3H]epibatidine from rat alpha3beta4 nAChR by liquid scintillation counting; format: protein-complex assay
Chain of Neuronal acetylcholine receptor; alpha3/beta4 (P04757 whole entry): as the sequence (P04757 whole entry) above
Chain of Neuronal acetylcholine receptor; alpha3/beta4 (P12392 whole entry): as the sequence (P12392 whole entry) above

[11] = Displacement of [3H]epibatidine from rat forebrain alpha4beta2* nAChR by liquid scintillation counting
[12] = molecular target: Neuronal acetylcholine receptor; alpha4/beta2 (Rattus norvegicus, UniProt P09483+P12390); test: Displacement of [3H]epibatidine from rat alpha4beta2 nAChR by liquid scintillation counting; format: protein-complex assay
Chain of Neuronal acetylcholine receptor; alpha4/beta2 (Rattus norvegicus, UniProt P09483+P12390) (P09483 whole entry): as the sequence (P09483 whole entry) above
Chain of Neuronal acetylcholine receptor; alpha4/beta2 (Rattus norvegicus, UniProt P09483+P12390) (P12390 whole entry): as the sequence (P12390 whole entry) above

[13] = molecular target: T2, Neuronal acetylcholine receptor; alpha4/beta2 (Homo sapiens, UniProt P17787+P43681); test: Agonist activity at human alpha4beta2 nAChR expressed in human SH-EP1 cells after 9.5 mins by 86Rb+ efflux assay; format: cell-based
[14] = molecular target: T2, Neuronal acetylcholine receptor; alpha4/beta2; test: Agonist activity at human (alpha4beta2 )2alpha4 expressed in human SH-EP1 cells after 9.5 mins by 86Rb+ efflux assay relative to carbamylcholine; format: cell-based
[15] = Antidepressant activity in C57BL6 mouse at 10 mg/kg, ip administered 15 mins prior to testing by SmartCube automated system based method; format: functional, organism-based
Method in brief: (§3)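 Male C57 BL6 mice, group-housed 4 per cage, 22 °C, 12 h light-dark. Compound dissolved in water, given i.p. at 10 mL/kg, 15 min before automated SmartCube session; behaviour captured by digital video and classified by computer algorithms into a behavioural signature.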

[16] = molecular target: T2, Neuronal acetylcholine receptor; alpha4/beta2; test: Agonist activity at human (alpha4beta2 )2beta2 expressed in human SH-EP1 cells after 9.5 mins by 86Rb+ efflux assay relative to carbamylcholine; format: cell-based
[17] = molecular target: T2, Neuronal acetylcholine receptor; alpha4/beta2; test: Antagonist activity at human alpha4beta2 expressed in human SH-EP1 cells assessed as reduction in carbamylcholine induced 86Rb+ efflux preincubated for 10 mins followed by carbamylcholine addition measured after 5 mins by Cherenkov counting; format: cell-based; method in brief: as §2
[18] = Antidepressant activity in po dosed BALB/cJ mouse assessed as decrease in immobility time administered 30 mins and measured over 6 mins by classical Porsolt's forced swim test; format: functional, organism-based
Method in brief: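 Male BALB/cJ mice, 8–10 weeks, dosed po in water (10 mL/kg) at 1 and 10 mg/kg; water vehicle, sertraline 20 mg/kg ip as positive control. 30 min later placed in 1 L beaker with 12 cm of 23 °C water; immobility recorded over 6-min trial, total time analysed by ANOVA.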

[19] = Antidepressant activity in C57BL6 mouse at 5 mg/kg, ip administered 15 mins prior to testing by SmartCube automated system based method; format: functional, organism-based; method in brief: as §3

Row | Structure (SMILES) | EC50 [2] [nM] | Ki [3] [nM] | IC50 [4] [nM] | Ki [5] [nM] | IC50 [6] [nM] | Ki [7] [nM] | Ki [8] [nM] | EC50 [9] [nM] | Ki [10] [nM] | Ki [11] [nM] | Ki [12] [nM] | EC50 [13] [nM] | Efficacy [14] [%] | Efficacy [16] [%] | Efficacy [17] [%] | IC50 [17] [nM] | further results
1 | CN1CCCN(c2cncc(-c3cc(CCO)no3)c2)CC1 | > 10000 | > 10000 | > 10000 | 1040 | > 10000 | 46.3 | 4940 | > 10000 | – | – | – | – | – | – | – | – | inhibition at 10 µM [1]: < 50%
2 | c1cncc(N2CC3CC2CN3)c1 (stereo not drawn) | – | 15.2 | – | 3.1 | – | 0.3 | 7.7 | – | 64.6 | 0.8 | 1 | – | – | – | – | – | –
3 | COCC[C@@H]1C[C@H]1c1cncc(N2CCCNCC2)c1 | > 10000 | 256 | > 10000 | 15.8 | > 10000 | 0.3 | 168 | > 10000 | > 10000 | 2.7 | 0.5 | 17.1 | -5.6 | 63 | 79 | 15.7 | Activity [15]: Active
4 | c1cncc(N2CCCNCC2)c1 | – | 62 | – | 5.1 | – | 1.1 | 71.6 | – | 366 | 3.3 | 3.4 | – | – | – | – | – | –
5 | COCC[C@H]1C[C@@H]1c1cncc(N2CCCN(C)CC2)c1 | > 10000 | – | > 10000 | 681 | > 10000 | 18.1 | 4810 | > 10000 | – | 33.8 | 25.4 | > 1000 | – | – | – | > 1000 | pEC50 ([13]; sh-ep1): < 6; pIC50 ([17]; sh-ep1): < 6
6 | COCC[C@@H]1C[C@H]1c1cncc(N2C[C@@H]3C[C@H]2CN3)c1 | > 10000 | – | > 10000 | 617 | > 10000 | 43.1 | 8450 | > 10000 | – | – | – | – | – | – | – | – | –
7 | COCC[C@H]1C[C@@H]1c1cncc(N2CCCNCC2)c1 | > 10000 | 460 | > 10000 | 17 | > 10000 | 0.3 | 151 | > 10000 | > 10000 | 2.7 | 0.7 | 15.9 | -9.3 | 81 | 74 | 16 | Activity [18]: Dose-dependent effect; Activity [19]: Active
8 | COCC[C@H]1C[C@@H]1c1cncc(N2C[C@@H]3C[C@H]2CN3)c1 | > 10000 | 4810 | > 10000 | 141 | > 10000 | 3.1 | 1340 | > 10000 | – | – | – | – | – | – | – | – | –
9 | OCCc1cc(-c2cncc(N3CCCNCC3)c2)on1 | > 10000 | 331 | > 10000 | 42 | > 10000 | 0.8 | 67.6 | > 10000 | 8100 | 3.5 | 0.8 | 30.9 | -5 | 58 | 68 | 50.8 | Activity [15]: Active
